From ChEMBL document CHEMBL3085645, “Design, synthesis and biological evaluation of phosphorodiamidate prodrugs of antiviral and anticancer nucleosides” (Eur J Med Chem, 2013)

Assays:
CCRF-CEM [1] = assay: Cytostatic activity against human CEM cells assessed as growth inhibition after 3 days by particle counting analysis; format: functional, cell-based; details: 72 h
Outline: (§1)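 Tumor cells seeded and exposed to a range of compound concentrations. Cell number counted with a particle counter after 2 days (L1210, L1210/TK) or 3 days (CEM, CEM/TK, HeLa, HeLa TK, Caco-2, Colo-320).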

L1210 [2] = assay: Cytostatic activity against mouse L1210 cells assessed as growth inhibition after 2 days by particle counting analysis; format: functional, cell-based; details: L1210, 48 h; outline: as §1
CCRF-CEM [3] = assay: Cytotoxicity against human CEM cells; format: cell-based
HeLa [4] = assay: Cytostatic activity against human HeLa cells assessed as growth inhibition after 3 days by particle counting analysis; format: functional, cell-based; details: 72 h; outline: as §1
[5] = system: Human immunodeficiency virus 1; assay: Antiviral activity against HIV1 3B infected in human CEM cells assessed as virus-induced giant cell formation after 4 days by microscopic analysis; format: functional, organism-based; details: Human immunodeficiency virus 1, 3B, CCRF-CEM, 96 h
Outline: (§2)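 CEM cells (∼3 × 10^5 cells/cm3) infected with 100 CCID50/mL of HIV-1(IIIB) or HIV-2(ROD), seeded into wells with compound dilutions. Giant cell formation examined microscopically after 4 days at 37 °C.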

[6] = system: Human immunodeficiency virus 2; assay: Antiviral activity against HIV2 ROD infected in human CEM cells assessed as virus-induced giant cell formation after 4 days by microscopic analysis; format: functional, organism-based; details: Human immunodeficiency virus 2, ISOLATE ROD, CCRF-CEM, 96 h; outline: as §2
Caco-2 = assay: Cytostatic activity against human Caco2 cells assessed as growth inhibition after 3 days by particle counting analysis; format: functional, cell-based; details: Caco-2, 72 h; outline: as §1
COLO 320 = assay: Cytostatic activity against human COLO320 cells assessed as growth inhibition after 3 days by particle counting analysis; format: functional, cell-based; details: COLO 320, 72 h; outline: as §1
HeLa [7] = assay: Cytostatic activity against thymidine kinase-deficient human HeLa cells assessed as growth inhibition after 3 days by particle counting analysis; format: functional, cell-based; details: 72 h; outline: as §1
L1210 [8] = assay: Cytostatic activity against thymidine kinase-deficient mouse L1210 cells assessed as growth inhibition after 2 days by particle counting analysis; format: functional, cell-based; details: L1210, 48 h; outline: as §1
CCRF-CEM [9] = assay: Cytostatic activity against thymidine kinase-deficient human CEM cells assessed as growth inhibition after 3 days by particle counting analysis; format: functional, cell-based; details: 72 h; outline: as §1
Felid alphaherpesvirus 1 = assay: Antiviral activity against Feline herpesvirus infected in cat CRFK cells assessed as inhibition of virus-induced cytopathicity; format: functional, organism-based; details: Felid alphaherpesvirus 1, CRFK
Human alphaherpesvirus 2 = assay: Antiviral activity against Herpes simplex virus 2 G infected in HEL cells assessed as inhibition of virus-induced cytopathicity; format: functional, organism-based; details: Human alphaherpesvirus 2, strain G
[10] = Prodrug conversion assessed as carboxypeptidase Y (unknown origin)-mediated (S)-2-((((2R,3S,4R,5R)-5-(5-amino-4-carbamoyl-1H-imidazol-1-yl)-3,4-dihydroxytetrahydrofuran-2-yl)methoxy)oxidophosphorylamino)propanoate formation at 4.8 mg measured after 24 hrs by 31P-NMR analysis; format: ADME; details: human
Outline: (§3)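 Prodrug incubated with carboxypeptidase Y in d6-acetone/Trizma buffer (pH 7.6); conversion followed over time by 31P NMR.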

Human alphaherpesvirus 1 [11] = assay: Antiviral activity against Herpes simplex virus 1 KOS infected in HEL cells assessed as inhibition of virus-induced cytopathicity; format: functional, organism-based; details: Human alphaherpesvirus 1, KOS
[12] = Cytotoxicity against HEL cells; format: cell-based; details: human
Human alphaherpesvirus 1 [13] = assay: Antiviral activity against acyclovir-resistant thymidine kinase-deficient Herpes simplex virus 1 KOS infected in HEL cells assessed as inhibition of virus-induced cytopathicity; format: functional, organism-based; details: Human alphaherpesvirus 1, KOS
[14] = system: Human immunodeficiency virus 1; assay: Antiviral activity against HIV1 infected in human MT4 cells assessed as p24 production after 3 days; details: Human immunodeficiency virus 1, MT4, 72 h
[15] = Prodrug conversion assessed as carboxypeptidase Y (unknown origin)-mediated (8S)-1-(2-amino-6-oxo-1,6-dihydro-9H-purin-9-yl)-8-methyl-6-oxido-2,5-dioxa-7-aza-6-phosphanonan-9-oate 6-oxide formation at 5 mg measured after 7.5 hrs by 31P-NMR analysis; format: ADME; details: human; outline: as §3
[16] = Prodrug conversion assessed as carboxypeptidase Y (unknown origin)-mediated metabolite formation lacking one ester moiety at 5 mg measured every 5 mins for 24 hrs by 31P-NMR analysis; format: ADME; details: human; outline: as §3
Hepatitis C virus = assay: Antiviral activity against Hepatitis C virus genotype 1b infected in human HuH7 cells assessed as inhibition of viral replication; format: functional, organism-based, Hepacivirus hominis; details: Huh-7, read-out: EC50
MT4 = assay: Cytotoxicity against human MT4 cells assessed as cell viability by propidium iodide staining-based cell counting analysis
Outline: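 MT-4 cultures, untreated or treated, were counted on an automated cell counter. Total and dead cells were enumerated by propidium iodide-based assay.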

[17] = Chemical stability in d6 acetone/trizma buffer at 4.8 mg in absence of carboxypeptidase Y; format: physicochemical
Outline: (§4)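 Prodrug kept in d6-acetone plus Trizma buffer (pH 7.6) without carboxypeptidase Y; integrity followed by 31P NMR.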

[18] = Chemical stability in d6 acetone/trizma buffer at 5 mg in absence of carboxypeptidase Y; format: physicochemical; outline: as §4

Row | Structure (SMILES) | IC50 (CCRF-CEM [1]) [µM] | IC50 (L1210 [2]) [µM] | CC50 (CCRF-CEM [3]) [µM] | IC50 (HeLa [4]) [µM] | EC50 [5] [µM] | EC50 [6] [µM] | IC50 (Caco-2) [µM] | IC50 (COLO 320) [µM] | IC50 (HeLa [7]) [µM] | IC50 (L1210 [8]) [µM] | IC50 (CCRF-CEM [9]) [µM] | further results
1 | Nc1ncnc2c1ncn2[C@H]1CC[C@@H](CO)O1 | > 250 | > 250 | > 250 | > 250 | 7.2 | 2.8 |  |  |  |  |  | 
2 | Cc1cn([C@H]2C=C[C@@H](COP(=O)(N[C@@H](C)C(=O)OCc3ccccc3)N[C@@H](C)C(=O)OCc3ccccc3)O2)c(=O)[nH]c1=O | 92 | 8.9 |  | 116 | 0.14 | 0.096 | 241 | 133 | 29 | 7.4 | 46 | 
3 | Cc1cn([C@H]2C=C[C@@H](COP(=O)(N[C@@H](C)C(=O)OC3CCCCC3)N[C@@H](C)C(=O)OC3CCCCC3)O2)c(=O)[nH]c1=O | 73 | 29 |  | 96 | 0.15 | 0.38 | 135 |  | 36 | 25 | 54 | 
4 | Cc1cn([C@H]2C=C[C@@H](COP(=O)(N[C@@H](C)C(=O)OCC(C)(C)C)N[C@@H](C)C(=O)OCC(C)(C)C)O2)c(=O)[nH]c1=O | 96 | 47 |  | 110 | 0.09 | 0.14 | 174 | 30 | 53 | 23 | 37 | 
5 | C[C@H](NP(=O)(N[C@@H](C)C(=O)OCC(C)(C)C)OC[C@@H]1CC[C@H](n2cnc3c(N)ncnc32)O1)C(=O)OCC(C)(C)C | 36 | 76 | 35 |  | 0.1 | 0.049 |  |  |  |  |  | 
6 | CC(=O)Nc1ccn([C@H]2CS[C@@H](CO)O2)c(=O)n1 | > 250 | > 250 |  | 242 |  |  | > 250 | ≥ 250 | > 250 | > 250 | > 250 | 
7 | CC(=O)Nc1ccn([C@H]2CS[C@@H](COP(=O)(N[C@@H](C)C(=O)OCc3ccccc3)N[C@@H](C)C(=O)OCc3ccccc3)O2)c(=O)n1 | 120 |  |  | 155 |  |  | ≥ 250 | > 250 |  |  |  | 
8 | C[C@H](NP(=O)(N[C@@H](C)C(=O)OCc1ccccc1)OC[C@H]1O[C@@H](n2ccc(N)nc2=O)CS1)C(=O)OCc1ccccc1 | 116 | 86 |  | 93 | > 50 | > 50 | 87 | 85 | 38 | 57 | 106 | 
9 | C[C@H](NP(=O)(N[C@@H](C)C(=O)OCC(C)(C)C)OC[C@H]1O[C@@H](n2cnc(C(N)=O)c2N)[C@H](O)[C@@H]1O)C(=O)OCC(C)(C)C | > 250 | > 250 |  | > 250 |  |  |  |  | > 250 |  |  | EC50 (Felid alphaherpesvirus 1): > 100 µM; EC50 (Human alphaherpesvirus 2): > 100 µM; Drug metabolism [10]: Not Active; EC50 (Human alphaherpesvirus 1 [11]): > 100 µM; MCC [12]: > 100 µM; EC50 (Human alphaherpesvirus 1 [13]): > 100 µM
10 | Cc1cn([C@H]2C[C@H](N=[N+]=[N-])[C@@H](COP(=O)(N[C@@H](C)C(=O)OCc3ccccc3)N[C@@H](C)C(=O)OCc3ccccc3)O2)c(=O)[nH]c1=O |  |  | 30 |  | 0.0092 | 0.03 |  |  |  |  |  | 
11 | C[C@H](NP(=O)(N[C@@H](C)C(=O)OCc1ccccc1)OCCOCn1cnc2c(=O)[nH]c(N)nc21)C(=O)OCc1ccccc1 |  |  |  |  |  |  |  |  |  |  |  | EC50 [14]: 2.01 µM; EC50 (Felid alphaherpesvirus 1): > 100 µM; Drug metabolism [15]: Active; Drug metabolism [16]: Active; EC50 (Human alphaherpesvirus 2): 16 µM; EC50 (Hepatitis C virus): > 100 µM; CC50 (MT4): 34.9 µM; Stability [17]: Stable; EC50 (Human alphaherpesvirus 1 [11]): 18 µM; MCC [12]: > 100 µM; Stability [18]: Stable; EC50 (Human alphaherpesvirus 1 [13]): 25 µM
12 | C[C@H](NP(=O)(N[C@@H](C)C(=O)OCC(C)(C)C)OCCOCn1cnc2c(=O)[nH]c(N)nc21)C(=O)OCC(C)(C)C |  |  |  |  |  |  |  |  |  |  |  | EC50 [14]: 4.07 µM; EC50 (Felid alphaherpesvirus 1): > 100 µM; EC50 (Human alphaherpesvirus 2): 40 µM; EC50 (Hepatitis C virus): > 100 µM; CC50 (MT4): 82.8 µM; EC50 (Human alphaherpesvirus 1 [11]): 33 µM; MCC [12]: > 100 µM; EC50 (Human alphaherpesvirus 1 [13]): 20 µM
13 | Nc1nc(NC2CC2)c2ncn([C@H]3C=C[C@@H](CO)C3)c2n1 [ABACAVIR] | > 250 | > 250 | > 250 | 170 | 23 | 18 |  |  |  |  |  | 
14 | Nc1nc2c(ncn2COCCO)c(=O)[nH]1 [ACYCLOVIR] |  |  |  |  |  |  |  |  |  |  |  | EC50 [14]: > 250 µM; EC50 (Felid alphaherpesvirus 1): > 100 µM; CC50 (MT4): > 250 µM; EC50 (Human alphaherpesvirus 1 [11]): 0.23 µM; MCC [12]: > 100 µM; EC50 (Human alphaherpesvirus 1 [13]): 23 µM
15 | Nc1ccn([C@@H]2CS[C@H](CO)O2)c(=O)n1 [LAMIVUDINE] | > 250 | > 250 | > 250 | > 250 | 0.099 | 0.18 | > 250 | > 250 | > 250 | > 250 | > 250 | 
16 | Cc1cn([C@H]2C=C[C@@H](CO)O2)c(=O)[nH]c1=O [STAVUDINE] |  |  |  | > 250 | 0.39 | 0.58 | > 250 | 159 | > 250 | ≥ 250 | > 250 | 
17 | Cc1cn([C@H]2C[C@H](N=[N+]=[N-])[C@@H](CO)O2)c(=O)[nH]c1=O [ZIDOVUDINE] |  |  | > 250 |  | 0.012 | 0.067 |  |  |  |  |  | 
